According to ChEMBL document CHEMBL1146783, “Conformationally restricted analogs of deoxynegamycin” (Bioorg Med Chem Lett, 2004):
≈ marks a conversion by molar mass, not a printed value.

Columns and labels:
Type in all cases: functional
Escherichia coli [1] = test: Minimum inhibitory concentration (MIC) against Escherichia coli ATCC 25922; Inactive
Method in brief: (§1)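 Broth microdilution in Mueller–Hinton broth supplemented with 50% human serum; inoculum 5 × 10⁵ cfu/mL.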

Escherichia coli [2] = test: Minimum inhibitory concentration (MIC) against Escherichia coli MG1655 tolC; Inactive; method in brief: as §1
Staphylococcus aureus [3] = test: Minimum inhibitory concentration (MIC) against Staphylococcus aureus […]; Inactive; method in brief: as §1
Streptococcus pneumoniae [4] = test: Minimum inhibitory concentration (MIC) against Streptococcus pneumoniae 1005; Inactive; method in brief: as §1
Pseudomonas aeruginosa [5] = test: Minimum inhibitory concentration (MIC) against Pseudomonas aeruginosa PA01; Inactive; method in brief: as §1
Klebsiella pneumoniae [6] = test: Minimum inhibitory concentration (MIC) against Klebsiella pneumoniae ATCC 13882; Inactive; method in brief: as §1
Enterobacter cloacae [7] = test: Minimum inhibitory concentration (MIC) against Enterobacter cloacae ATCC 35030; Inactive; method in brief: as §1
Escherichia coli [8] = test: Minimum inhibitory concentration (MIC) against Escherichia coli MG1655; Inactive; method in brief: as §1
Escherichia coli [9] = test: Minimum inhibitory concentration (MIC) against Escherichia coli ATCC 25922; method in brief: as §1
Streptococcus pneumoniae [10] = test: Minimum inhibitory concentration (MIC) against Streptococcus pneumoniae 1005; method in brief: as §1
Klebsiella pneumoniae [11] = test: Minimum inhibitory concentration (MIC) against Klebsiella pneumoniae ATCC 13882; method in brief: as §1
Escherichia coli [12] = test: Minimum inhibitory concentration (MIC) against Escherichia coli MG1655; method in brief: as §1
Pseudomonas aeruginosa [13] = test: Minimum inhibitory concentration (MIC) against Pseudomonas aeruginosa PA01; method in brief: as §1
Staphylococcus aureus [14] = test: Minimum inhibitory concentration (MIC) against Staphylococcus aureus ATCC 25293; method in brief: as §1
Escherichia coli [15] = test: Minimum inhibitory concentration (MIC) against Escherichia coli MG1655 tolC; method in brief: as §1
Enterobacter cloacae [16] = test: Minimum inhibitory concentration (MIC) against Enterobacter cloacae ATCC 35030; method in brief: as §1
Mus musculus = species on record: Mus musculus; test: Compound was evaluated for its efficacy in an Escherichia coli murine septicemia model
Method in brief: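 Mice infected intraperitoneally with about 1 × 10⁵ cfu of E. coli ATCC25922; compound given intravenously at 1 and 5 h post-infection.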

[17] = Escherichia coli, ATCC 25922, read-out: MIC
[18] = Klebsiella pneumoniae, ATCC 13882, read-out: MIC
[19] = Escherichia coli, read-out: MIC
[20] = Pseudomonas aeruginosa, read-out: MIC
[21] = Staphylococcus aureus, ATCC 25293, read-out: MIC
[22] = Escherichia coli, MG1655, read-out: MIC
[23] = Enterobacter cloacae, ATCC 35030, read-out: MIC

Row | MIC (Escherichia coli [1]) [mg/L] | MIC (Escherichia coli [2]) [mg/L] | MIC (Staphylococcus aureus [3]) [mg/L] | MIC (Streptococcus pneumoniae [4]) [mg/L] | MIC (Pseudomonas aeruginosa [5]) [mg/L] | MIC (Klebsiella pneumoniae [6]) [mg/L] | MIC (Enterobacter cloacae [7]) [mg/L] | MIC (Escherichia coli [8]) [mg/L] | MIC (Escherichia coli [9]; [17]) [mg/L] | MIC (Streptococcus pneumoniae [10]) [mg/L] | MIC (Klebsiella pneumoniae [11]; [18]) [mg/L] | MIC (Escherichia coli [12]; [19]) [mg/L] | MIC (Pseudomonas aeruginosa [13]; [20]) [mg/L] | MIC (Staphylococcus aureus [14]; [21]) [mg/L] | MIC (Escherichia coli [15]; [22]) [mg/L] | MIC (Enterobacter cloacae [16]; [23]) [mg/L] | Structure (SMILES) | also measured
1 |  |  |  |  |  |  |  |  | > 128 | > 128 | > 128 | > 128 | > 128 | > 128 | > 128 | > 128 | CN(CC(=O)O)NC(=O)C[C@H](N)C1CCCNC1 (stereo partly specified) | 
2 |  |  |  |  |  |  |  |  | 128 (≈ 470 µM) | 128 (≈ 470 µM) | 32 (≈ 117 µM) | 64 (≈ 235 µM) | 256 (≈ 940 µM) | 128 (≈ 470 µM) | 32 (≈ 117 µM) | 128 (≈ 470 µM) | CN(CC(=O)O)NC(=O)CC(N)C1CCC(N)CC1 (stereo unspecified) | 
3 | > 256 | > 256 | > 256 | > 256 | > 256 | > 256 | > 256 | > 256 |  |  |  |  |  |  |  |  | CN(CC(=O)O)NC(=O)CC1(N)CCC(N)CC1 (stereo unspecified) | 
4 |  |  |  |  |  |  |  |  | 256 (≈ 940 µM) | 128 (≈ 470 µM) | 64 (≈ 235 µM) | 128 (≈ 470 µM) | > 256 | 256 (≈ 940 µM) | 64 (≈ 235 µM) | 256 (≈ 940 µM) | CN(CC(=O)O)NC(=O)CC(N)C1CCCC(N)C1 (stereo unspecified) | 
5 |  |  |  |  |  |  |  |  | 64 (≈ 262 µM) | 128 (≈ 524 µM) | 32 (≈ 131 µM) | 64 (≈ 262 µM) | 256 (≈ 1050 µM) | 256 (≈ 1050 µM) | 32 (≈ 131 µM) | 128 (≈ 524 µM) | CN(CC(=O)O)NC(=O)C[C@H](N)CC1CC1N (stereo partly specified) | 
6 |  |  |  |  |  |  |  |  | 128 (≈ 496 µM) | 128 (≈ 496 µM) | 64 (≈ 248 µM) | 128 (≈ 496 µM) | 256 (≈ 991 µM) | 128 (≈ 496 µM) | 64 (≈ 248 µM) | 128 (≈ 496 µM) | CN(CC(=O)O)NC(=O)CC(N)[C@H]1CC[C@@H](N)C1 (stereo partly specified) | 
7 |  |  |  |  |  |  |  |  | > 128 |  | > 128 | > 128 | > 128 | > 128 | > 128 | > 128 | CN(CC(=O)O)NC(=O)C[C@H](N)C1CC1CN (stereo partly specified) | 
8 |  |  |  |  |  |  |  |  | 128 (≈ 556 µM) |  | 128 (≈ 556 µM) | 128 (≈ 556 µM) | 128 (≈ 556 µM) | 128 (≈ 556 µM) | 128 (≈ 556 µM) | 128 (≈ 556 µM) | CN(CC(=O)O)NC(=O)C[C@H](N)C1CC1N (stereo in doubt; 35e2) | 

The next lines start with the compound.

Row | Structure (SMILES) | MIC (Escherichia coli [1]) [mg/L] | MIC (Escherichia coli [2]) [mg/L] | MIC (Staphylococcus aureus [3]) [mg/L] | MIC (Streptococcus pneumoniae [4]) [mg/L] | MIC (Pseudomonas aeruginosa [5]) [mg/L] | MIC (Klebsiella pneumoniae [6]) [mg/L] | MIC (Enterobacter cloacae [7]) [mg/L] | MIC (Escherichia coli [8]) [mg/L] | MIC (Escherichia coli [9]; [17]) [mg/L] | MIC (Streptococcus pneumoniae [10]) [mg/L] | MIC (Klebsiella pneumoniae [11]; [18]) [mg/L] | MIC (Escherichia coli [12]; [19]) [mg/L] | MIC (Pseudomonas aeruginosa [13]; [20]) [mg/L] | MIC (Staphylococcus aureus [14]; [21]) [mg/L] | MIC (Escherichia coli [15]; [22]) [mg/L] | MIC (Enterobacter cloacae [16]; [23]) [mg/L] | also measured
9 | CN(CC(=O)O)NC(=O)C[C@H](N)Cc1csc(N)n1 | > 256 | > 256 | > 256 | > 256 | > 256 | > 256 | > 256 | > 256 |  |  |  |  |  |  |  |  | 
10 | CN(CC(=O)O)NC(=O)C[C@H](N)/C=C(/F)CN |  |  |  |  |  |  |  |  | > 256 | 256 (≈ 1030 µM) | > 256 | > 256 | > 256 | > 256 | > 256 | > 256 | 
11 | CN(CC(=O)O)NC(=O)C[C@H](N)c1csc(N)n1 | > 256 | > 256 | > 256 | > 256 | > 256 | > 256 | > 256 | > 256 |  |  |  |  |  |  |  |  | 
12 | CN(CC(=O)O)NC(=O)C[C@H](N)CCCN |  |  |  |  |  |  |  |  | 16 (≈ 68.9 µM) | 64 (≈ 276 µM) | 8 (≈ 34.4 µM) | 8 (≈ 34.4 µM) | 64 (≈ 276 µM) | 64 (≈ 276 µM) | 4 (≈ 17.2 µM) | 4 (≈ 17.2 µM) | ED50 (Mus musculus): 4.8 mg/kg
13 | CN(CC(=O)O)NC(=O)C[C@H](N)/C=C(\F)CN |  |  |  |  |  |  |  |  | > 256 | 256 (≈ 1030 µM) | > 256 | > 256 | > 256 | > 256 | > 256 | > 256 | 
14 | CN(CC(=O)O)NC(=O)C[C@H](N)Cc1csc(CCNC(=O)OC(C)(C)C)n1 | > 256 | > 256 | > 256 | > 256 | > 256 | > 256 | > 256 | > 256 |  |  |  |  |  |  |  |  | 
15 | CN(CC(=O)O)NC(=O)C[C@H](N)Cc1csc(CNC(=O)OC(C)(C)C)n1 | > 256 | > 256 | > 256 | > 256 | > 256 | > 256 | > 256 | > 256 |  |  |  |  |  |  |  |  | 
16 | CN(CC(=O)O)NC(=O)C[C@H](N)c1csc(CNC(=O)OC(C)(C)C)n1 | > 256 | > 256 | > 256 | > 256 | > 256 | > 256 | > 256 | > 256 |  |  |  |  |  |  |  |  | 
17 | CN(CC(=O)O)NC(=O)C[C@H](N)/C=C/CN |  |  |  |  |  |  |  |  | > 256 | 256 (≈ 1110 µM) | > 256 | > 256 | > 256 | > 256 | > 256 | > 256 | 
18 | CN(CC(=O)O)NC(=O)C[C@H](N)c1csc(CCNC(=O)OC(C)(C)C)n1 | > 256 | > 256 | > 256 | > 256 | > 256 | > 256 | > 256 | > 256 |  |  |  |  |  |  |  |  | 
19 | CN(CC(=O)O)NC(=O)C[C@H](N)C1CC1N (stereo in doubt; 35e1) |  |  |  |  |  |  |  |  |  |  |  |  |  |  |  |  | MIC (Escherichia coli [9]): >128 mg/L; MIC (Klebsiella pneumoniae [11]): >128 mg/L; MIC (Escherichia coli [12]): >128 mg/L; MIC (Pseudomonas aeruginosa [13]): >128 mg/L; MIC (Staphylococcus aureus [14]): >128 mg/L; MIC (Escherichia coli [15]): >128 mg/L; MIC (Enterobacter cloacae [16]): >128 mg/L
20 | CN(CC(=O)O)NC(=O)C[C@H](N)C[C@@H](O)CN [NEGAMYCIN] |  |  |  |  |  |  |  |  |  |  |  |  |  |  |  |  | ED50 (Mus musculus): 5.1 mg/kg
